# Tests used:
# K562 = assay: Antiproliferative activity against human K562 cells after 48 hrs by MTT assay; format: functional; conditions: K562, 48 h
# In short: (§1)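 Log-phase cells, harvested by trypsinization, seeded 24 h, then exposed to a range of compound concentrations for 48 h. Culture in RPMI 1640 with 4% FBS, penicillin/streptomycin, 37°C, 5% CO2. DMSO below 1% final; 5-Fu as positive control. Readout is MTT (0.5 mg/mL, 4 h), formazan dissolved in DMSO, absorbance at 570 nm. GI50 = 50% growth inhibition versus untreated cells; means ± SD of at least two independent experiments.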
# SH-SY5Y = assay: Antiproliferative activity against human SH-SY5Y cells after 48 hrs by MTT assay; format: functional; in short: as §1
# AGS [1] = assay: Antiproliferative activity against human AGS cells after 48 hrs by MTT assay; format: functional; in short: as §1
# AGS [2] = assay: Cell cycle arrest in human AGS cells assessed as accumulation at G0/G1 phase at 50 nM after 24 hrs by propidium iodide staining based flow cytometry (reference value: 52.87%); format: functional
# In short: (§2)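 Cells washed twice in ice-cold PBS, fixed in ice-cold 70% ethanol, treated with 0.1 mg/mL RNase, stained with propidium iodide. Phase distribution determined by flow cytometry.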
# AGS [3] = assay: Cell cycle arrest in human AGS cells assessed as accumulation at S phase at 50 nM after 24 hrs by propidium iodide staining based flow cytometry (reference value: 37.94%); format: functional; in short: as §2
# AGS [4] = assay: Cell cycle arrest in human AGS cells assessed as accumulation at G2/M phase at 50 nM after 24 hrs by propidium iodide staining based flow cytometry (reference value: 9.18%); format: functional; in short: as §2
# Tubulin (Sus scrofa) = assay: Inhibition of pig brain tubulin polymerization at 10 uM by spectrophotometry relative to control
# [5] = Cytotoxicity against mouse HT22 cells after 48 hrs by MTT assay; format: cell-based, HT-22
# In short: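 MTT readout after 48 h exposure; CC50 is the 50% cytotoxic concentration, mean of three repeated experiments.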
Compound,GI50 (K562),GI50 (SH-SY5Y),GI50 (AGS [1]),Activity (AGS [2]),Activity (AGS [3]),Activity (AGS [4]),inhibition (Tubulin (Sus scrofa)),CC50 at 48 h [5]
COc1ccc(Cn2cnc3c(N(C)c4ccc(OC)cc4)ncnc32)cc1,> 100 µM,27 µM,> 100 µM,–,–,–,–,–
COc1cc2c(c(OC)c1OC)-c1ccc(OC)c(=O)cc1[C@@H](NC(C)=O)CC2 [COLCHICINE],0.02 µM,0.04 µM,0.04 µM,1.2%,12.58%,86.22%,–,–
COc1ccc(N(C)c2nc(Cl)nc3c2ncn3Cc2ccc(OC)c(OC)c2)cc1,27 µM,7.3 µM,56 µM,–,–,–,25%,–
COc1cc(Cn2cnc3c(Cl)nc(Cl)nc32)cc(OC)c1,4.6 µM,1.7 µM,3.8 µM,–,–,–,13%,> 100 µM
COc1cc(Cn2cnc3c(Cl)ncnc32)cc(OC)c1,> 100 µM,> 100 µM,> 100 µM,–,–,–,–,–
COc1cc(Cn2cnc3c(Cl)nc(Cl)nc32)cc(OC)c1OC,4.3 µM,9.6 µM,9.4 µM,–,–,–,13%,–
COc1ccc(Cn2cnc3c(N(C)c4ccc(OC)cc4)nc(Cl)nc32)cc1,> 100 µM,31 µM,> 100 µM,–,–,–,–,–
COc1ccc(Cn2cnc3c(Cl)nc(Cl)nc32)cc1,36 µM,7.7 µM,19 µM,–,–,–,25%,–
COc1cc(Cn2cnc3c(Cl)ncnc32)cc(OC)c1OC,> 50 µM,> 100 µM,> 50 µM,–,–,–,–,–
COc1ccc(N(C)c2nc(Cl)nc3c2ncn3Cc2cc(OC)cc(OC)c2)cc1,42 µM,> 100 µM,69 µM,–,–,–,–,–
COc1ccc(Cn2cnc3c(Cl)ncnc32)cc1OC,> 50 µM,> 100 µM,> 100 µM,–,–,–,–,–
